In ChEMBL document CHEMBL1122898, “Antiulcer agents. 1. Gastric antisecretory and cytoprotective properties of substituted imidazo[1,2-a]pyridines” (1985):

Each compound was assayed on Canis familiaris (assay: Inhibition of histamine stimulated gastric acid secretion in mongrel dogs following 4 mg/kg p.o. administration.). Details: Canis lupus familiaris, Stomach, route oral.
Format: functional
Outline: (§1)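 Dogs with Heidenhain pouches, 12–18 kg, fasted 18 h. Compound given iv in 3 mL or by gavage in 5 mL of 0.4% methylcellulose/saline, 1 h after infusion start. 30-min collections titrated. Summed 3-h AO against the same dog's control AO gives % inhibition. Usually one dog per compound.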

| Compound | inhibition in vivo at 4 mg/kg [%] |
| --- | --- |
| Cc1nc2c(OCc3ccc(C(C)(C)C)cc3)cccn2c1CC#N | 37 |
| Cc1nc2c(OCc3ccccc3F)cccn2c1CC#N | 34 |
| Cc1nc2c(OCc3ccccc3)cccn2c1CC(N)=O | 0 |
| CC(C)c1nc2c(OCc3ccccc3)cccn2c1CC#N | 36 |
| Cc1nc2c(OC(C)c3ccccc3)cccn2c1CC#N (stereo unspecified) | 6 |
| Cc1nc2c(OCc3ccc(C#N)cc3)cccn2c1CC#N | 0 |
| COc1ccc(COc2cccn3c(CC#N)c(C)nc23)cc1 | 13 |
| Cc1nc2c(OCc3ccc(F)cc3)cccn2c1CC#N | 35 |
| Cc1nc2c(OCc3ccc(Cl)c(Cl)c3)cccn2c1CC#N | 16 |
| Cc1nc2c(N(C)Cc3ccccc3)cccn2c1CC#N | 23 |
| Cc1cc(C)c(COc2cccn3c(CC#N)c(C)nc23)c(C)c1 | 0 |

These compounds were tested on Canis familiaris (assay: Inhibition of histamine stimulated gastric acid secretion in adult mongrel dogs at dose 8 mg/kg given orally). Details: Canis lupus familiaris, Stomach, route oral.
Format: functional
Outline: as §1

| Compound | inhibition in vivo at 8 mg/kg [%] |
| --- | --- |
| Cc1nc2c(OCc3ccccc3)cccn2c1Br | 0 |
| Cc1nc2c(OCc3ccc(C(C)(C)C)cc3)cccn2c1CC#N | 47 |
| Cc1nc2c(SCc3ccccc3)cccn2c1CC#N | 2 |
| Cc1nc2c(OCc3ccccc3F)cccn2c1CC#N | 65 |
| Cc1nc2c(OCc3cccc4ccccc34)cccn2c1CC#N | 15 |
| Cc1nc2c(OCCCc3ccccc3)cccn2c1CC#N | 8 |
| CC(C)c1nc2c(OCc3ccccc3)cccn2c1CC#N | 39 |
| Cc1nc2c(OC(C)c3ccccc3)cccn2c1CC#N (stereo unspecified) | 45 |
| Cc1nc2c(OCc3ccc(C#N)cc3)cccn2c1CC#N | 33 |
| COc1ccc(COc2cccn3c(CC#N)c(C)nc23)cc1 | 7 |
| Cc1nc2c(OCc3ccc(F)cc3)cccn2c1CC#N | 87 |
| Cc1nc2c(OCc3ccc(Cl)c(Cl)c3)cccn2c1CC#N | 23 |
| Cc1cc(C)c(COc2cccn3c(CC#N)c(C)nc23)c(C)c1 | 40 |

What follows are compounds tested on Canis familiaris (assay: Inhibition of histamine stimulated gastric acid secretion in adult mongrel dogs at dose 5 mg/kg given intravenously). Details: Canis lupus familiaris, Stomach, route intravenous.
Format: functional
Outline: as §1

| Compound | inhibition in vivo at 5 mg/kg [%] |
| --- | --- |
| Cc1nc2c(OCc3ccccc3)cccn2c1Br | 63 |
| Cc1nc2c(OCc3ccc(C(C)(C)C)cc3)cccn2c1CC#N | 52 |
| Cc1nc2c(SCc3ccccc3)cccn2c1CC#N | 89 |
| Cc1nc2c(OCc3ccccc3F)cccn2c1CC#N | 97 |
| Cc1nc2c(OCc3cccc4ccccc34)cccn2c1CC#N | 78 |
| Cc1nc2c(OCCCc3ccccc3)cccn2c1CC#N | 80 |
| Cc1nc2c(OCc3ccccc3)cccn2c1CC(N)=O | 46 |
| CC(C)c1nc2c(OCc3ccccc3)cccn2c1CC#N | 96 |
| Cc1nc2c(OC(C)c3ccccc3)cccn2c1CC#N (stereo unspecified) | 97 |
| Cc1nc2c(OCc3ccc(C#N)cc3)cccn2c1CC#N | 71 |
| Cc1nc2c(OCc3ccc(F)cc3)cccn2c1CC#N | 95 |
| Cc1cc(C)c(COc2cccn3c(CC#N)c(C)nc23)c(C)c1 | 86 |

Species on record: Rattus norvegicus
Experiment: Oral gastric cytoprotective activity in the rat against ethanol-induced lesions
Format: functional
Details: Stomach
Outline: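 Rats fasted and water-deprived for 20 h. Compound given orally, 1–30 mg/kg in 0.4% methylcellulose/saline, 30 min before 1 mL absolute ethanol po. Killed 1 h after ethanol. Linear hemorrhagic lesion lengths totalled per stomach, expressed as group mean. ED50 by linear regression.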

| Compound | ED50 [mg/kg] |
| --- | --- |
| Cc1nc2c(SCc3ccccc3)cccn2c1CC#N | 7 |
| Cc1nc2c(OCc3ccccc3F)cccn2c1CC#N | 6 |
| Cc1nc2c(OCc3cccc4ccccc34)cccn2c1CC#N | 9.8 |
| Cc1nc2c(OCCCc3ccccc3)cccn2c1CC#N | 4.3 |
| Cc1nc2c(OCc3ccccc3)cccn2c1CC(N)=O | 27 |
| CC(C)c1nc2c(OCc3ccccc3)cccn2c1CC#N | 5 |
| Cc1nc2c(OC(C)c3ccccc3)cccn2c1CC#N (stereo unspecified) | 3.7 |
| Cc1nc2c(OCc3ccc(C#N)cc3)cccn2c1CC#N | 8 |
| Cc1nc2c(OCc3ccc(F)cc3)cccn2c1CC#N | 5 |
| Cc1nc2c(OCc3ccc(Cl)c(Cl)c3)cccn2c1CC#N | 6 |

The compounds below were run on Canis familiaris (assay: Inhibition of histamine stimulated gastric acid secretion in adult mongrel dogs at dose 2 mg/kg given intravenously). Details: Canis lupus familiaris, Stomach, route intravenous.
Format: functional
Outline: as §1

| Compound | inhibition in vivo at 2 mg/kg [%] |
| --- | --- |
| Cc1nc2c(OC(C)c3ccccc3)cccn2c1CC#N (stereo unspecified) | 78 |
| COc1ccc(COc2cccn3c(CC#N)c(C)nc23)cc1 | 43 |
| Cc1nc2c(OCc3ccc(Cl)c(Cl)c3)cccn2c1CC#N | 89 |
| Cc1nc2c(N(C)Cc3ccccc3)cccn2c1CC#N | 46 |
| Cc1cc(C)c(COc2cccn3c(CC#N)c(C)nc23)c(C)c1 | 22 |

What follows are compounds tested on Rattus norvegicus (assay: Gastric antisecretory activity in the pylorus-ligated rat and the reduction in acid output was measured after 4 hr by intraperitoneal (ip) administration of 40 mg/kg dose.). Details: not given.
Format: functional
Outline: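 Male Charles River CD rats, 150–200 g, fasted 24 h. Pylorus ligated under Brevital anesthesia. 40 mg/kg given ip in 2.5% Tween 80 at ligation. Stomach contents collected at 4 h and titrated with 0.1 N NaOH to pH 7.0. % inhibition from mean AO, 6 treated vs 8 control rats. Student's t test.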

| Compound | inhibition in vivo at 40 mg/kg [%] |
| --- | --- |
| Cc1nc2c(OCc3ccccc3)cccn2c1Br | 26 |
| Cc1nc2c(OCc3ccc(C(C)(C)C)cc3)cccn2c1CC#N | 47 |
| Cc1nc2c(SCc3ccccc3)cccn2c1CC#N | 22 |
| Cc1nc2c(OCc3ccccc3F)cccn2c1CC#N | 96 |
| Cc1nc2c(OCc3cccc4ccccc34)cccn2c1CC#N | 0 |
| Cc1nc2c(OCCCc3ccccc3)cccn2c1CC#N | 64 |
| Cc1nc2c(OCc3ccccc3)cccn2c1CC(N)=O | 28 |
| CC(C)c1nc2c(OCc3ccccc3)cccn2c1CC#N | 72 |
| Cc1nc2c(OC(C)c3ccccc3)cccn2c1CC#N (stereo unspecified) | 96 |
| Cc1nc2c(OCc3ccc(C#N)cc3)cccn2c1CC#N | 69 |
| COc1ccc(COc2cccn3c(CC#N)c(C)nc23)cc1 | 25 |
| Cc1nc2c(OCc3ccc(F)cc3)cccn2c1CC#N | 99 |
| Cc1nc2c(OCc3ccc(Cl)c(Cl)c3)cccn2c1CC#N | 42 |
| Cc1nc2c(N(C)Cc3ccccc3)cccn2c1CC#N | 94 |
| Cc1cc(C)c(COc2cccn3c(CC#N)c(C)nc23)c(C)c1 | 49 |
